Reference: ChEMBL document CHEMBL1157665, “Novel 4-thiazolidinone derivatives as potential antifungal and antibacterial drugs” (2010)
Values after ≈ are worked out from the molar mass of the structure shown.

Columns and labels:
[1] = system: Salmonella typhimurium; test: Antibacterial activity against Salmonella Typhimurium ATCC 13311 after 24 hrs; type: functional, Salmonella enterica subsp. enterica serovar Typhimurium; details: Salmonella enterica, ATCC 13311, 24 h
Summary of the method: (§1)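 Broth microdilution MIC in 96-well plates. Compounds in LB broth with bacterial inoculum of 1.0 × 10^4 cfu per well, from suspensions adjusted with sterile saline to 1.0 × 10⁵ CFU/ml. Incubated 24 h at […] as printed. MIC taken as the lowest concentration with no visible growth under the binocular microscope. OD at 655 nm also read against blank. Streptomycin and ampicillin as positive controls. Duplicate, repeated three times.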

[2] = system: Micrococcus flavus; test: Antibacterial activity against Micrococcus flavus ATCC 10240 after 24 hrs; type: functional; details: ATCC 10240, 24 h; summary of the method: as §1
[3] = system: Penicillium ochrochloron; test: Antifungal activity against Penicillium ochrochloron ATCC 9112 after 72 hrs by serial dilution method; type: functional; details: ATCC 9112, 72 h
Summary of the method: (§2)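 Fungi were kept on malt agar at 4 °C and sub-cultured monthly. Spores were washed off the agar with sterile 0.85% saline containing 0.1% Tween 80 (v/v). Modified microdilution in 96-well plates. MIC is the lowest concentration with no visible growth under the binocular microscope. Inoculum checked on malt agar for contamination and validity.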

[4] = system: Aspergillus flavus; test: Antifungal activity against Aspergillus flavus ATCC 9643 after 72 hrs by serial sub-cultivation method; type: functional; details: ATCC 9643, 72 h
Summary of the method: (§3)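 MFC was found by serial sub-cultivation of 2 µl into plates holding 100 µl broth per well, then incubation 72 h at 28 °C. MFC is the lowest concentration with no visible growth, taken as 99.5% killing of the original inoculum. Spore inocula came from malt agar cultures washed with 0.85% saline and 0.1% Tween 80.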

[5] = system: Bacillus cereus; test: Antibacterial activity against Bacillus cereus clinical isolate after 24 hrs; type: functional; summary of the method: as §1
[6] = system: Staphylococcus aureus; test: Antibacterial activity against Staphylococcus aureus ATCC 6538 after 72 hrs by serial sub-cultivation method; type: functional; details: ATCC 6538, 72 h
Summary of the method: (§4)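 MBC was found by serial sub-cultivation of 2 µl from the MIC wells into plates holding 100 µl broth per well, then incubation for 72 h. MBC is the lowest concentration with no visible growth, i.e. 99.5% killing of the original inoculum. Bacterial inoculum was 1.0 × 10^4 cfu per well in LB broth. Duplicate, repeated three times.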

[7] = system: Proteus mirabilis; test: Antibacterial activity against Proteus mirabilis after 72 hrs by serial sub-cultivation method; type: functional; summary of the method: as §4
[8] = system: Listeria monocytogenes; test: Antibacterial activity against Listeria monocytogenes NCTC 7973 after 72 hrs by serial sub-cultivation method; type: functional; details: NCTC 7973, 72 h; summary of the method: as §4
[9] = system: Bacillus cereus; test: Antibacterial activity against Bacillus cereus clinical isolate after 72 hrs by serial sub-cultivation method; type: functional; summary of the method: as §4
[10] = system: Proteus mirabilis; test: Antibacterial activity against Proteus mirabilis after 24 hrs; type: functional; summary of the method: as §1
[11] = system: Pseudomonas aeruginosa; test: Antibacterial activity against Pseudomonas aeruginosa ATCC 27853 after 72 hrs by serial sub-cultivation method; type: functional; details: ATCC 27853, 72 h; summary of the method: as §4
[12] = system: Aspergillus niger; test: Antifungal activity against Aspergillus niger ATCC 6275 after 72 hrs by serial dilution method; type: functional; details: ATCC 6275, 72 h; summary of the method: as §2
[13] = system: Trichoderma viride; test: Antifungal activity against Trichoderma viride IAM 5061 after 72 hrs by serial dilution method; type: functional; details: IAM 5061, 72 h; summary of the method: as §2
[14] = system: Talaromyces funiculosus; test: Antifungal activity against Penicillium funiculosum ATCC 36839 after 72 hrs by serial sub-cultivation method; type: functional; details: ATCC 36839, 72 h; summary of the method: as §3
[15] = system: Staphylococcus aureus; test: Antibacterial activity against Staphylococcus aureus ATCC 6538 after 24 hrs; type: functional; details: ATCC 6538, 24 h; summary of the method: as §1
[16] = system: Pseudomonas aeruginosa; test: Antibacterial activity against Pseudomonas aeruginosa ATCC 27853 after 24 hrs; type: functional; details: ATCC 27853, 24 h; summary of the method: as §1
[17] = system: Talaromyces funiculosus; test: Antifungal activity against Penicillium funiculosum ATCC 36839 after 72 hrs by serial dilution method; type: functional; details: ATCC 36839, 72 h; summary of the method: as §2
[18] = system: Listeria monocytogenes; test: Antibacterial activity against Listeria monocytogenes NCTC 7973 after 24 hrs; type: functional; details: NCTC 7973, 24 h; summary of the method: as §1
[19] = system: Penicillium ochrochloron; test: Antifungal activity against Penicillium ochrochloron ATCC 9112 after 72 hrs by serial sub-cultivation method; type: functional; details: ATCC 9112, 72 h; summary of the method: as §3
[20] = system: Escherichia coli; test: Antibacterial activity against Escherichia coli ATCC 35210 after 72 hrs by serial sub-cultivation method; type: functional; details: ATCC 35210, 72 h; summary of the method: as §4
[21] = system: Aspergillus fumigatus; test: Antifungal activity against Aspergillus fumigatus plant isolate after 72 hrs by serial dilution method
[22] = system: Aspergillus flavus; test: Antifungal activity against Aspergillus flavus ATCC 9643 after 72 hrs by serial dilution method; type: functional; details: ATCC 9643, 72 h; summary of the method: as §2
[23] = system: Aspergillus fumigatus; test: Antifungal activity against Aspergillus fumigatus plant isolate after 72 hrs by serial sub-cultivation method
[24] = system: Escherichia coli; test: Antibacterial activity against Escherichia coli ATCC 35210 after 24 hrs; type: functional; details: ATCC 35210, 24 h; summary of the method: as §1
[25] = system: Trichoderma viride; test: Antifungal activity against Trichoderma viride IAM 5061 after 72 hrs by serial sub-cultivation method; type: functional; details: IAM 5061, 72 h; summary of the method: as §3
[26] = system: Fulvia fulva; test: Antifungal activity against Fulvia fulva TK 5318 after 72 hrs by serial sub-cultivation method; type: functional; details: TK 5318, 72 h; summary of the method: as §3
[27] = system: Micrococcus flavus; test: Antibacterial activity against Micrococcus flavus ATCC 10240 after 72 hrs by serial sub-cultivation method; type: functional; details: ATCC 10240, 72 h; summary of the method: as §4
[28] = system: Aspergillus versicolor; test: Antifungal activity against Aspergillus versicolor ATCC 11730 after 72 hrs by serial dilution method; type: functional; details: ATCC 11730, 72 h; summary of the method: as §2
[29] = system: Aspergillus niger; test: Antifungal activity against Aspergillus niger ATCC 6275 after 72 hrs by serial sub-cultivation method; type: functional; details: ATCC 6275, 72 h; summary of the method: as §3
[30] = system: Fulvia fulva; test: Antifungal activity against Fulvia fulva TK 5318 after 72 hrs by serial dilution method; type: functional; details: TK 5318, 72 h; summary of the method: as §2
[31] = system: Salmonella typhimurium; test: Antibacterial activity against Salmonella Typhimurium ATCC 13311 after 72 hrs by serial sub-cultivation method; type: functional, Salmonella enterica subsp. enterica serovar Typhimurium; details: Salmonella enterica, ATCC 13311, 72 h; summary of the method: as §4
[32] = system: Aspergillus versicolor; test: Antifungal activity against Aspergillus versicolor ATCC 11730 after 72 hrs by serial sub-cultivation method; type: functional; details: ATCC 11730, 72 h; summary of the method: as §3

Q: `O=C1CS/C(=N/c2nc(C34CC5CC(CC(C5)C3)C4)cs2)N1` was tested. Which MIC [1] did it give?
A: 23.8 µM (≈ 7.94 µg/mL)

Q: What about the MIC [2] of the same compound?
A: 23.8 µM (≈ 7.94 µg/mL)

Q: What about the MIC [3] of the same compound?
A: 6 µM (≈ 2 µg/mL)

Q: And the MFC [4]?
A: 23.8 µM (≈ 7.94 µg/mL)

Q: What about the MIC [5] of the same compound?
A: 17.9 µM (≈ 5.97 µg/mL)

Q: And the MBC [6]?
A: 47.6 µM (≈ 15.9 µg/mL)

Q: What about the MBC [7] of the same compound?
A: 71.7 µM (≈ 23.9 µg/mL)

Q: And the MBC [8]?
A: 47.6 µM (≈ 15.9 µg/mL)

Q: And the MBC [9]?
A: 23.8 µM (≈ 7.94 µg/mL)

Q: And the MIC [10]?
A: 47.6 µM (≈ 15.9 µg/mL)

Q: And the MBC [11]?
A: 47.6 µM (≈ 15.9 µg/mL)

Q: And the MIC [12]?
A: 11.9 µM (≈ 3.97 µg/mL)

Q: What about the MIC [13] of the same compound?
A: 11.9 µM (≈ 3.97 µg/mL)

Q: And the MFC [14]?
A: 23.8 µM (≈ 7.94 µg/mL)

Q: What about the MIC [15] of the same compound?
A: 23.8 µM (≈ 7.94 µg/mL)

Q: What about the MIC [16] of the same compound?
A: 17.9 µM (≈ 5.97 µg/mL)

Q: And the MIC [17]?
A: 17.9 µM (≈ 5.97 µg/mL)

Q: And the MIC [18]?
A: 23.8 µM (≈ 7.94 µg/mL)

Q: What about the MFC [19] of the same compound?
A: 23.8 µM (≈ 7.94 µg/mL)

Q: And the MBC [20]?
A: 47.6 µM (≈ 15.9 µg/mL)

Q: What about the MIC [21] of the same compound?
A: 11.9 µM (≈ 3.97 µg/mL)

Q: What about the MIC [22] of the same compound?
A: 17.9 µM (≈ 5.97 µg/mL)

Q: And the MFC [23]?
A: 23.8 µM (≈ 7.94 µg/mL)

Q: And the MIC [24]?
A: 23.8 µM (≈ 7.94 µg/mL)

Q: What about the MFC [25] of the same compound?
A: 23.8 µM (≈ 7.94 µg/mL)

Q: And the MFC [26]?
A: 11.9 µM (≈ 3.97 µg/mL)

Q: What about the MBC [27] of the same compound?
A: 47.6 µM (≈ 15.9 µg/mL)

Q: And the MIC [28]?
A: 23.8 µM (≈ 7.94 µg/mL)

Q: And the MFC [29]?
A: 23.8 µM (≈ 7.94 µg/mL)

Q: And the MIC [30]?
A: 6 µM (≈ 2 µg/mL)

Q: And the MBC [31]?
A: 47.6 µM (≈ 15.9 µg/mL)

Q: And the MFC [32]?
A: 33.5 µM (≈ 11.2 µg/mL)
